According to ChEMBL document CHEMBL3593222, “6-Phenoxy-2-phenylbenzoxazoles, novel inhibitors of receptor for advanced glycation end products (RAGE)” (Bioorg Med Chem, 2015):
The source made the active and inactive calls. The rule behind the calls is not given here.

Experiments:
[1] = target: Advanced glycosylation end product-specific receptor (Homo sapiens) (UniProt Q15109); assay: Inhibition of human RAGE-amyloid beta-42 interaction at 4 uM preincubated for 30 mins measured after 1 hr by FRET assay relative to control
Chain of Advanced glycosylation end product-specific receptor (Homo sapiens) (Q15109 whole entry): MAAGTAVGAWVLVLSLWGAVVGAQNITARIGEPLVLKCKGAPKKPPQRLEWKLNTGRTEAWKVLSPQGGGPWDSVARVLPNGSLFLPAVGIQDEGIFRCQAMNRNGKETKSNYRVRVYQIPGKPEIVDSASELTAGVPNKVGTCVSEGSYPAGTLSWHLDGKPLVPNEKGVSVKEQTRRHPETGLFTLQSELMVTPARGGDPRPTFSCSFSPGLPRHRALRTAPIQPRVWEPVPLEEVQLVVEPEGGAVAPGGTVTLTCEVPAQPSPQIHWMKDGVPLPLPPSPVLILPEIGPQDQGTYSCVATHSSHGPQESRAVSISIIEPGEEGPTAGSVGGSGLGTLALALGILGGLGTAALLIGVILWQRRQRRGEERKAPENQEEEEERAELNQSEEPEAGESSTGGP
Outline: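 Biotinylated human RAGE (2.5 µg) was premixed with 200 ng Cy3-streptavidin in PBS for 30 min at rt. Aβ42-FITC (50 µL of 40 nM) and compound (50 µL of 4 µM) were then added, in 200 µL final volume with 0.1% DMSO. Fluorescence was read 1 h later. FRET efficiency was computed from donor emission with and without acceptor, and percent inhibition was taken against vehicle. Triplicate.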

[2] = system: HT-22; assay: (§1) Cytotoxicity against mouse HT22 cells assessed as cell viability at 10 uM after 18 hrs by MTT assay; format: cell-based; conditions: ht-22, 18 h, 10 µM
Outline: (§2)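 HT22 cells were grown in DMEM with 10% FBS and penicillin/streptomycin at 37 °C in 5% CO2, and seeded at 5000 cells/well. Next day they were exposed to 10 µM compound for 18 h. MTT was then added for 3 h, formazan dissolved in acidic 2-propanol, and OD read at 570 nm. Viability is blank-corrected absorbance relative to control. Run in triplicate.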

[3] = as §1; format: cell-based, HT-22; conditions: HT22 cells, read-out: Activity; outline: as §2

SMILES | inhibition [1] | Activity [2] | viability at 18 h, 10 µM [3] [%]
COC(=O)N1CCN(CCCOc2ccc(-c3nc4ccc(Oc5ccc(Cl)cc5)cc4o3)cc2)CC1 | inactive | Non-toxic | –
N[C@H]1CCN(CCCOc2ccc(-c3nc4ccc(Oc5ccc(Cl)cc5)cc4o3)cc2)C1 | 29.9% | Non-toxic | –
CCN(CC)CCOc1ccc(-c2nc3ccc(Oc4ccc(Cl)cc4)cc3o2)cc1 | 33.5% | – | 85.2
OCCN1CCN(CCCOc2ccc(-c3nc4ccc(Oc5ccc(Cl)cc5)cc4o3)cc2)CC1 | 3.3% | – | 3.3
FC(F)(F)c1cccc(Oc2ccc3nc(-c4ccc(OCCCN5CCCCC5)cc4)oc3c2)c1 | 42.7% | – | 4.4
CC(=O)N1CCC(COc2ccc(-c3nc4ccc(Oc5ccc(Cl)cc5)cc4o3)cc2)CC1 | inactive | – | 32.7
N[C@@H]1CCN(CCCOc2ccc(-c3nc4ccc(Oc5ccc(Cl)cc5)cc4o3)cc2)C1 | 19.6% | Non-toxic | –
Clc1ccc(Oc2ccc3nc(-c4ccc(OCCN5CCCCC5)cc4)oc3c2)cc1 | 18.5% | – | 21.4
CC(C)(C)OC(=O)N1CCN(CCCOc2ccc(-c3nc4ccc(Oc5ccc(C(F)(F)F)cc5)cc4o3)cc2)CC1 | 27.8% | – | 7.9
FC(F)(F)c1ccc(Oc2ccc3nc(-c4ccc(OCCCN5CCOCC5)cc4)oc3c2)cc1 | 32.1% | Non-toxic | –
Clc1ccc(Oc2ccc3nc(-c4ccc(OC5CCNCC5)cc4)oc3c2)cc1 | 20.6% | – | 20.6
CC(C)(C)OC(=O)N1CCC(Oc2ccc(-c3nc4ccc(Oc5ccc(Cl)cc5)cc4o3)cc2)CC1 | inactive | Non-toxic | –
CC(C)(C)OC(=O)N[C@@H]1CCN(CCCOc2ccc(-c3nc4ccc(Oc5ccc(C(C)(C)C)cc5)cc4o3)cc2)C1 | 26.8% | Non-toxic | –
CC(C)(C)c1ccc(Oc2ccc3nc(-c4ccc(OCCCN5CCCCC5)cc4)oc3c2)cc1 | inactive | – | 49.4
FC(F)(F)c1ccc(Oc2ccc3nc(-c4ccc(OCCCN5CCCCC5)cc4)oc3c2)cc1 | 44.3% | – | 93.4
CC(C)(C)c1ccc(Oc2ccc3nc(-c4ccc(OCCCN5CC[C@@H](N)C5)cc4)oc3c2)cc1 | inactive | – | 12.8
Clc1ccc(Oc2ccc3nc(-c4ccc(OCC5CCNCC5)cc4)oc3c2)cc1 | inactive | – | 29

SMILES | inhibition [1] | Activity [2] | viability at 18 h, 10 µM [3] [%]
CN1CCN(CCCOc2ccc(-c3nc4ccc(Oc5ccc(Cl)cc5)cc4o3)cc2)CC1 | 24.3% | – | 69.3
CC(C)N1CCC(COc2ccc(-c3nc4ccc(Oc5ccc(Cl)cc5)cc4o3)cc2)CC1 | 26.2% | Non-toxic | –
CC(C)(C)c1ccc(Oc2ccc3nc(-c4ccc(OCCCN5CCOCC5)cc4)oc3c2)cc1 | inactive | Non-toxic | –
CC(=O)N1CCC(Oc2ccc(-c3nc4ccc(Oc5ccc(Cl)cc5)cc4o3)cc2)CC1 | 20% | Non-toxic | –
CCN(CC)CCCOc1ccc(-c2nc3ccc(Oc4ccc(C(C)(C)C)cc4)cc3o2)cc1 | inactive | – | 74.1
CCN(CC)CCCOc1ccc(-c2nc3ccc(Oc4cccc(C(F)(F)F)c4)cc3o2)cc1 | 24.1% | Non-toxic | –
CC(C)(C)c1ccc(Oc2ccc3nc(-c4ccc(OCCCN5CC[C@H](N)C5)cc4)oc3c2)cc1 | 54.7% | – | 60.3
Clc1ccc(Oc2ccc3nc(-c4ccc(OCCN5CCOCC5)cc4)oc3c2)cc1 | 25.7% | Non-toxic | –
CCOC(=O)N1CCN(CCCOc2ccc(-c3nc4ccc(Oc5ccc(Cl)cc5)cc4o3)cc2)CC1 | 6.6% | Non-toxic | –
CC(C)(C)OC(=O)N[C@H]1CCN(CCCOc2ccc(-c3nc4ccc(Oc5ccc(C(C)(C)C)cc5)cc4o3)cc2)C1 | 61.6% | – | 8.2
Clc1ccc(Oc2ccc3nc(-c4ccc(OCCCN5CCOCC5)cc4)oc3c2)cc1 | inactive | Non-toxic | –
CCN(CC)CCCOc1ccc(-c2nc3ccc(Oc4ccc(F)cc4)cc3o2)cc1 | 5.4% | Non-toxic | –
FC(F)(F)c1cccc(Oc2ccc3nc(-c4ccc(OCCCN5CCOCC5)cc4)oc3c2)c1 | inactive | Non-toxic | –
CC(C)(C)c1ccc(Oc2ccc3nc(-c4ccc(OCCCN5CCCC5)cc4)oc3c2)cc1 | inactive | Non-toxic | –
CCN1CCC(Oc2ccc(-c3nc4ccc(Oc5ccc(Cl)cc5)cc4o3)cc2)CC1 | 15.3% | – | 38.2
CCN(CC)CCCOc1ccc(-c2nc3ccc(Oc4ccc(C(F)(F)F)cc4)cc3o2)cc1 | 34.9% | Non-toxic | –

The next lines start with results.

inhibition [1] | SMILES | Activity [2] | viability at 18 h, 10 µM [3] [%]
inactive | CC(C)(C)OC(=O)N1CCC(COc2ccc(-c3nc4ccc(Oc5ccc(Cl)cc5)cc4o3)cc2)CC1 | Non-toxic | –
12.7% | CC(C)N1CCC(Oc2ccc(-c3nc4ccc(Oc5ccc(Cl)cc5)cc4o3)cc2)CC1 | – | 86.5
2.1% | CCN1CCC(COc2ccc(-c3nc4ccc(Oc5ccc(Cl)cc5)cc4o3)cc2)CC1 | – | 4.1
56.7% | Fc1ccc(Oc2ccc3nc(-c4ccc(OCCCN5CCOCC5)cc4)oc3c2)cc1 | Non-toxic | –
16.6% | CC(C)(C)C1CCN(CCCOc2ccc(-c3nc4ccc(Oc5ccc(Cl)cc5)cc4o3)cc2)CC1 | – | 32.2
inactive | Clc1ccc(Oc2ccc3nc(-c4ccc(OCCCN5CCCC5)cc4)oc3c2)cc1 | Non-toxic | –
4.9% | CCN(CC)CCCOc1ccc(-c2nc3ccc(Oc4ccc(Cl)cc4)cc3o2)cc1 | – | 32.1
19.5% | CN1CCC(Oc2ccc(-c3nc4ccc(Oc5ccc(Cl)cc5)cc4o3)cc2)CC1 | – | 74.3
30.3% | Fc1ccc(Oc2ccc3nc(-c4ccc(OCCCN5CCCCC5)cc4)oc3c2)cc1 | Non-toxic | –
41.2% | CC(C)COC(=O)N1CCN(CCCOc2ccc(-c3nc4ccc(Oc5ccc(Cl)cc5)cc4o3)cc2)CC1 | Non-toxic | –
2.2% | Clc1ccc(Oc2ccc3nc(-c4ccc(OCCCN5CCCCC5)cc4)oc3c2)cc1 | – | 32.4
42.7% | Clc1ccc(Oc2ccc3nc(-c4ccc(OCCCN5CCNCC5)cc4)oc3c2)cc1 | – | 18.5
90.2% | CC(C)(C)OC(=O)N[C@@H]1CCN(CCCOc2ccc(-c3nc4ccc(Oc5ccc(Cl)cc5)cc4o3)cc2)C1 | – | 63.2
16.6% | CC(C)(C)OC(=O)N[C@H]1CCN(CCCOc2ccc(-c3nc4ccc(Oc5ccc(Cl)cc5)cc4o3)cc2)C1 | – | 58.2
